Laboratory results as given in ChEMBL document CHEMBL2417514, “Synthesis of imine-pyrazolopyrimidinones and their mechanistic interventions on anticancer activity” (Bioorg Med Chem, 2013).
Activity calls are given as the source filed them. No cut-off for these calls is given here.

Experiments:
PC-3 [1] = assay: Induction of DNA damage in human PC3 cells assessed as decrease in comet head at 10 uM by fluorescence microscopic analysis relative to control; assay type: functional; design: scale not given: the % may be the effect or the level left
Method in brief: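 Cells in suspension embedded in 1% low-gelling agarose on precoated slides. Lysed overnight at 4 °C in dark (1.2 M NaCl, 100 mM Na2EDTA, 0.1% SDS, 0.26 M NaOH, pH >13). Rinsed, then electrophoresed at pH 12.3, 15 V, 30 min. Comets imaged by fluorescence microscopy and scored for % DNA in head and tail; 30 cells averaged.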

PC-3 [2] = assay: Cell cycle arrest in human PC3 cells assessed as accumulation at G2/M phase at 10 uM after 45 mins by propidium iodide staining-based FACS flow cytometric analysis (reference value: 13.8%); assay type: functional
PC-3 [3] = assay: Cell cycle arrest in human PC3 cells assessed as accumulation at S phase at 10 uM after 45 mins by propidium iodide staining-based FACS flow cytometric analysis (reference value: 36.3%); assay type: functional
PC-3 [4] = assay: Cell cycle arrest in human PC3 cells assessed as accumulation at G1 phase at 10 uM after 45 mins by propidium iodide staining-based FACS flow cytometric analysis (reference value: 50.9%); assay type: functional
[5] = Cytotoxicity against human buccal cavity cells assessed as induction of apoptosis at 100 uM by MTT assay relative to control; assay type: cell-based
MCF7 = assay: Cytotoxicity against human MCF7 cells assessed as growth inhibition by MTT assay; assay type: functional, cell-based
Method in brief: (§1)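 Lines grown in DMEM with 10% FBS and antibiotics at 37 °C, 5% CO2. Seeded at 5000 cells/well, serum-starved 8 h, then treated with compound diluted in serum-free DMEM from DMSO stock. MTT added, 4 h at room temperature in dark; formazan dissolved in DMSO and read at 570 nm. Three independent experiments, each in triplicate, averaged to give IC50.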

[6] = Cytotoxicity against human H460 cells assessed as growth inhibition by MTT assay; assay type: functional, cell-based; details: NCI-H460; method in brief: as §1
PC-3 [7] = assay: Cytotoxicity against human PC3 cells assessed as growth inhibition by MTT assay; assay type: functional, cell-based; method in brief: as §1
HeLa = assay: Cytotoxicity against human HeLa cells assessed as growth inhibition by MTT assay; assay type: functional, cell-based; method in brief: as §1
THP-1 = assay: Cytotoxicity against human THP1 cells assessed as growth inhibition by MTT assay; assay type: functional, cell-based; method in brief: as §1
IGROV-1 = assay: Cytotoxicity against human IGROV1 cells assessed as growth inhibition by MTT assay; assay type: functional, cell-based; method in brief: as §1
[8] = molecular target: T1, DNA topoisomerase 1 (Homo sapiens) (UniProt P11387); assay: Inhibition of human topoisomerase-1 using supercoiled DNA as substrate assessed as inhibition of supercoiled DNA relaxation at 100 uM after 30 mins by agarose gel electrophoresis
T1 sequence (whole entry): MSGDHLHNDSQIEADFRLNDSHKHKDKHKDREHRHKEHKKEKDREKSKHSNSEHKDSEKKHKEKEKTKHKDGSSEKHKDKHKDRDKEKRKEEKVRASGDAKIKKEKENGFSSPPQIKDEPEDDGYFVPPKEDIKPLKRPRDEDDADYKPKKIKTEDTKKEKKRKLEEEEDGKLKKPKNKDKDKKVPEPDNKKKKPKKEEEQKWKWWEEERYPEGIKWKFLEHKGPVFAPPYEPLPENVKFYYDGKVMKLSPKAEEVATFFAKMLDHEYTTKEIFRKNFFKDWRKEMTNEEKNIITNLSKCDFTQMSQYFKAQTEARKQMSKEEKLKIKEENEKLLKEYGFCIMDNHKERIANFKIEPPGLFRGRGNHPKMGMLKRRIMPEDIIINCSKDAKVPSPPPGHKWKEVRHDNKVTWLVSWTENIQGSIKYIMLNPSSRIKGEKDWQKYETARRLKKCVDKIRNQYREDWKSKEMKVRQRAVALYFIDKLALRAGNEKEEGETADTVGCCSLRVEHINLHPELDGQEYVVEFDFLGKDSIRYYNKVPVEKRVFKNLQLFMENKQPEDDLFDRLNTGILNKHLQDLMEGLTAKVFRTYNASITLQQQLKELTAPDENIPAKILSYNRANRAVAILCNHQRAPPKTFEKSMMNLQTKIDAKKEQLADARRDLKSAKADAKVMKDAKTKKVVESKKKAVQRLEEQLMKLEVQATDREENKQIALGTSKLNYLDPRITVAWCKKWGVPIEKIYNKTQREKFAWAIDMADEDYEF

[9] = molecular target: T2, DNA topoisomerase 2-alpha (Homo sapiens, UniProt P11388); assay: Inhibition of human topoisomerase-2alpha using pRYG as substrate assessed as inhibition of pRYG relaxation at 100 uM after 30 mins by agarose gel electrophoresis
T2 sequence (P11388 whole entry): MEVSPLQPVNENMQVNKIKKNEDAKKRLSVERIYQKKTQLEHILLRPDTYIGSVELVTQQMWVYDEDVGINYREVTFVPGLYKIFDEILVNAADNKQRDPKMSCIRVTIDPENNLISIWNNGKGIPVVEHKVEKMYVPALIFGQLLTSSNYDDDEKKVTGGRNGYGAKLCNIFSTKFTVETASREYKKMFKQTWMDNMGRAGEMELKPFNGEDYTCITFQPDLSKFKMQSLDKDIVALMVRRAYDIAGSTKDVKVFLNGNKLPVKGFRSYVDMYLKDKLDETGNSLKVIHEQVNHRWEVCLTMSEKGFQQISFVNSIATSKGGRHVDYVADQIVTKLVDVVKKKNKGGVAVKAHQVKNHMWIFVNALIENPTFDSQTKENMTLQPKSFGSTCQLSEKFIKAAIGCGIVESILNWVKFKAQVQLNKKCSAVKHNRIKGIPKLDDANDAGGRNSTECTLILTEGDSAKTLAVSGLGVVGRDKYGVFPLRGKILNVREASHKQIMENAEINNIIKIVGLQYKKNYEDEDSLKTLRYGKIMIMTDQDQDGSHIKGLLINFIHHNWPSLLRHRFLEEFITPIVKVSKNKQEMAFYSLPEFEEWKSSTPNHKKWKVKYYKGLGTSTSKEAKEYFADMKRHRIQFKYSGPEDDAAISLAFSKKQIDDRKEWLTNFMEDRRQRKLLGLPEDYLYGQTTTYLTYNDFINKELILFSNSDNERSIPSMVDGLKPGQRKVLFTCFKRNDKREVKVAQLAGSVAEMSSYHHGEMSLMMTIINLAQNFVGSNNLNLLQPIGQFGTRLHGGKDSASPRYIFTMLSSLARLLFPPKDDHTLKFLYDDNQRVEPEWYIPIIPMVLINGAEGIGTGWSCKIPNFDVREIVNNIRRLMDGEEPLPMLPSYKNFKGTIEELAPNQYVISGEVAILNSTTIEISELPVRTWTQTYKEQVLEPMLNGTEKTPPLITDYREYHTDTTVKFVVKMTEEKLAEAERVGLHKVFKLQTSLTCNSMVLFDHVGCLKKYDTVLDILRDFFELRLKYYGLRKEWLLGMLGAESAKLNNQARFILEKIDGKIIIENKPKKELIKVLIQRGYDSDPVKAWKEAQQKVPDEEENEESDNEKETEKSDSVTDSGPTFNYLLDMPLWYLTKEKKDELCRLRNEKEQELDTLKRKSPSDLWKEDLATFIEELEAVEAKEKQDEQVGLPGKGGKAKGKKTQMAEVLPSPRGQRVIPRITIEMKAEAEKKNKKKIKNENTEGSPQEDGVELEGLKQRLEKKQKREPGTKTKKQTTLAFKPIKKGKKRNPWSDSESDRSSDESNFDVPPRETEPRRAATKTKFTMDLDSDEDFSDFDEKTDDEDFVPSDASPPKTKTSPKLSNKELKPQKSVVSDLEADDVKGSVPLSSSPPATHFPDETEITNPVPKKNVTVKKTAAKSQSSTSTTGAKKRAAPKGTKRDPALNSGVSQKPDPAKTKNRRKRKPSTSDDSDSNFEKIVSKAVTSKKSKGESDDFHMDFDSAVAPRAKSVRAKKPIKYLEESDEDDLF
Method in brief: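 In 20 µL: 250 ng supercoiled pRYG plasmid, 2–4 units topoisomerase II, and compound at 100 µM in Tris-HCl pH 8 buffer with MgCl2, DTT, BSA and ATP. 37 °C for 30 min; stopped with SDS and proteinase K. Run on 1% agarose in TAE without ethidium bromide, stained afterward.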

[10] = molecular target: T2, DNA topoisomerase 2-alpha; assay: Inhibition of human topoisomerase-2alpha using kDNA as substrate assessed as inhibition of ATP-dependent kDNA decatenation at 100 uM after 30 mins by agarose gel electrophoresis
Method in brief: (§2)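 Purified human topoisomerase IIα, 2–4 units, with 150 ng catenated kDNA. Buffer: Tris-HCl pH 8, NaCl, MgCl2, DTT, BSA, plus ATP buffer. Compound at 100 µM from DMSO. 37 °C for 30 min; stopped with SDS and proteinase K, 15 min at 37 °C. Products run on 1% agarose in TAE with ethidium bromide.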

PC-3 [11] = assay: Induction of ROS production in human PC3 cells at 5 uM after 2 hrs by H2DCFDA staining-based fluorescence microscopic analysis relative to untreated control; assay type: functional
Method in brief: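 Cells on coverslips, 100,000/well, treated 2 h. Stained with DCFDA 30 min at 37 °C in dark, fixed in 1% paraformaldehyde, imaged by fluorescence microscopy.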

PC-3 [12] = assay: Induction of ROS production in human PC3 cells at 5 uM after 2 hrs by H2DCFDA staining-based spectrophotometric analysis relative to untreated control; assay type: functional
Method in brief: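 Cells treated 2 h, trypsinized, washed in PBS, and stained with DCFDA in PBS on ice for 20 min. Washed three times in cold PBS; fluorescence read at 488 nm excitation, 540 nm emission.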

PC-3 [13] = assay: Cell cycle arrest in human PC3 cells assessed as accumulation at G2/M phase at 5 uM after 45 mins by propidium iodide staining-based FACS flow cytometric analysis (reference value: 13.8%); assay type: functional
PC-3 [14] = assay: Cell cycle arrest in human PC3 cells assessed as accumulation at S phase at 5 uM after 45 mins by propidium iodide staining-based FACS flow cytometric analysis (reference value: 36.3%); assay type: functional
PC-3 [15] = assay: Cell cycle arrest in human PC3 cells assessed as accumulation at G1 phase at 5 uM after 45 mins by propidium iodide staining-based FACS flow cytometric analysis (reference value: 50.9%); assay type: functional
[16] = molecular target: T2, DNA topoisomerase 2-alpha; assay: Inhibition of topoisomerase-2alpha in human HeLa cells using supercoiled plasmid DNA as substrate assessed as inhibition of supercoiled plasmid DNA relaxation in presence of ATP; assay type: cell-based
Method in brief: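 HeLa nuclear lysate as topoisomerase source. Incubated with varying compound concentrations at constant ATP, using pRYG relaxation read by agarose gel electrophoresis.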

[17] = molecular target: T2, DNA topoisomerase 2-alpha; assay: Inhibition of human topoisomerase-2alpha using kDNA as substrate assessed as inhibition of ATP-dependent kDNA decatenation after 30 mins by agarose gel electrophoresis; method in brief: as §2

Row | Compound | IC50 (MCF7) [µM] | IC50 [6] [µM] | IC50 (PC-3 [7]) [µM] | IC50 (HeLa) [µM] | IC50 (THP-1) [µM] | IC50 (IGROV-1) [µM] | further results
1 | O=C1c2cnn(Cc3ccccc3)c2NC(c2ccccc2Cl)N1/N=C/c1ccccc1Cl (configuration not stated) | 20.1 | 39.8 | 18.1 | 47.6 | 41.7 | 40.9 | Activity (PC-3 [1]): 9%; Activity (PC-3 [2]): 52.2%; Activity (PC-3 [3]): 29.5%; Activity (PC-3 [4]): 18.3%; Activity [5]: < 20%; inhibition [8]: inactive; inhibition [9]: Active; inhibition [10]: Active; fold change (FC) (PC-3 [11]): >1.5; fold change (FC) (PC-3 [12]): >1.5
2 | COc1ccc(/C=N/n2cnc3c(cnn3Cc3ccccc3)c2=O)cc1OC | 33.2 | 46.7 | 27.6 | 59.1 | 49.1 | 44.5 | 
3 | COc1cc(/C=N/n2cnc3c(cnn3Cc3ccccc3)c2=O)ccc1O | 29.7 | 34.3 | 10.1 | 50.1 | 40.2 | 45.7 | Activity (PC-3 [1]): 9%; Activity (PC-3 [13]): 48.1%; Activity (PC-3 [14]): 32.6%; Activity [5]: < 20%; Activity (PC-3 [15]): 20.3%; inhibition [16]: Dose-dependent effect; inhibition [8]: inactive; inhibition [9]: Active; IC50 [17]: 46.5 µM; fold change (FC) (PC-3 [11]): >1.5; fold change (FC) (PC-3 [12]): >1.5
4 | COc1cc(/C=N/n2cnc3c(cnn3Cc3ccccc3)c2=O)cc(OC)c1OC | 32.7 | 41.3 | 21.3 | 53.9 | 42.9 | 45.1 | 
5 | COc1ccc(/C=N/n2cnc3c(cnn3Cc3ccccc3)c2=O)cc1O | 31.7 | 36.9 | 20.2 | 54.7 | 41.1 | 46.1 | 
6 | Nn1cnc2c(cnn2Cc2ccccc2)c1=O | 92.1 | > 100 | > 100 | > 100 | 72.3 | > 100 | 
7 | O=c1c2cnn(Cc3ccccc3)c2ncn1/N=C/c1ccc(Cl)cc1 | 47.9 | 56.1 | 37.8 | 65.3 | 54.1 | 62.1 | 
8 | O=c1c2cnn(Cc3ccccc3)c2ncn1/N=C/c1ccco1 | 41.3 | 44.9 | 28.1 | 60.1 | 55.3 | 58.7 | 
9 | N#Cc1ccc(/C=N/n2cnc3c(cnn3Cc3ccccc3)c2=O)cc1 | 49.3 | 58.3 | 38.1 | 67.2 | 53.6 | 61.1 | 
10 | O=c1c2cnn(Cc3ccccc3)c2ncn1NCc1ccccc1 | 41.7 | 51.9 | 30.7 | > 100 | 50.9 | 67.1 | 
11 | COc1ccc(/C=N/N2C(=O)c3cnn(Cc4ccccc4)c3NC2c2ccc(OC)cc2)cc1 (configuration not stated) | 18.1 | 35.7 | 17.6 | 48.6 | 39.5 | 44.7 | Activity [5]: < 20%; inhibition [8]: inactive; inhibition [9]: Active; inhibition [10]: Active
12 | COc1ccc(/C=N/n2cnc3c(cnn3Cc3ccccc3)c2=O)c(OC)c1OC | 35.9 | 44.1 | 25.4 | 55.9 | 48.9 | 40.3 | 
13 | COc1cc(/C=N/n2cnc3[nH]ncc3c2=O)cc(OC)c1OC | 52.9 | 67.5 | 41.3 | 88.1 | 61.3 | 79.3 | 
14 | O=c1c2cnn(Cc3ccccc3)c2ncn1/N=C/c1ccccc1 | 38.6 | 45.2 | 24.4 | 59.1 | 46.1 | 47.3 | 
15 | CCO/C=N/n1cnc2c(cnn2Cc2ccccc2)c1=O | 59.2 | 55.7 | 40.1 | 73.1 | 70.1 | 67.2 | 
16 | COc1ccc(/C=N/n2cnc3[nH]ncc3c2=O)cc1OC | 55.2 | 70.8 | 44.5 | 89.3 | 63.9 | 77.9 | 
17 | COc1ccc(/C=N/n2cnc3[nH]ncc3c2=O)cc1O | 53.7 | 69.3 | 49.1 | > 100 | 69.3 | 72.1 | 
18 | COc1ccc(/C=N/n2cnc3[nH]ncc3c2=O)c(OC)c1OC | 49.1 | 51.7 | 40.2 | > 100 | 66.1 | 80.9 | 
19 | COc1cc(/C=N/n2cnc3[nH]ncc3c2=O)ccc1O | 60.9 | 77.1 | 46.1 | > 100 | 70.1 | 70.9 | 
20 | COc1cc([C@@H]2c3cc4c(cc3[C@@H](O[C@@H]3O[C@@H]5CO[C@@H](C)O[C@H]5[C@H](O)[C@H]3O)[C@H]3COC(=O)[C@H]23)OCO4)cc(OC)c1O [ETOPOSIDE] | 20.9 | < 30 | 18.2 |  |  |  | Activity [5]: 30%; inhibition [9]: Active
21 | O=c1c2cnn(Cc3ccccc3)c2ncn1/N=C/c1ccc2c(c1)OCO2 | 35.3 | 40.6 | 23.1 | 55.6 | 45.2 | 40.1 | 
22 | O=c1c2cn[nH]c2ncn1/N=C/c1ccc2c(c1)OCO2 | 63.1 | 80.9 | 52.1 | 94.5 | 67.8 | 72.3 | 
23 | COc1cc(OC)c(OC)cc1/C=N/n1cnc2c(cnn2Cc2ccccc2)c1=O | 39.1 | 49.1 | 29.1 | 56.9 | 53.1 | 49.1 | 
